Series [1] concerns the target Mitogen-activated protein kinase 9 (Homo sapiens) (UniProt P45984). The experiment in a line: Inhibition of JNK2 (unknown origin) at 1 uM relative to control. The essentials:
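Single-point screen of each compound against a panel of 59 protein kinases, at 1 or 10 μM. The panel data are also summarised as a rescaled geometric mean selectivity score.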

In series [2] the target is T1, Protein kinase C zeta type (Homo sapiens) (UniProt Q05513).
T1 sequence (whole entry): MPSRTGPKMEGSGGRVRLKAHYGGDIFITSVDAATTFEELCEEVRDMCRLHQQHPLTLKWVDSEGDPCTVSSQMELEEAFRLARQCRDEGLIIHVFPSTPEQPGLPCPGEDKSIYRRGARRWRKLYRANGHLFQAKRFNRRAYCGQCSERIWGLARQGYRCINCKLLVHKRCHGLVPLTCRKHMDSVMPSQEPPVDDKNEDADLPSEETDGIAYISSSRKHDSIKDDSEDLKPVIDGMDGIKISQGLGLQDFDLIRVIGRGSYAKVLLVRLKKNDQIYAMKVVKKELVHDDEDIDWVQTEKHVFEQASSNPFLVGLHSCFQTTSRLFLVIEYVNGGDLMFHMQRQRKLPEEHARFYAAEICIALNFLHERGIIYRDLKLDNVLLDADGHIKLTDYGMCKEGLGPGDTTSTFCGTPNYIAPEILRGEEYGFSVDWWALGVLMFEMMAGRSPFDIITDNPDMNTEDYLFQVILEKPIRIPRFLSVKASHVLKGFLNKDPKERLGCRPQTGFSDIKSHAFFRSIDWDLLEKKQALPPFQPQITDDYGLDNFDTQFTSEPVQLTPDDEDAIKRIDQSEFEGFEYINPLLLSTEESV
The series can be described thus: Inhibition of PKCz (unknown origin) at 1 uM relative to control. The gist of the method:
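Single-concentration screen of each compound against a 59-protein-kinase panel, run at 10 µM or 1 µM. Activity relative to control is shown as a heat map across the panel.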

A short description of series [3]: Lipophilicity, log D of the compound at pH 7.4. The class given is physicochemical. To be noted: buffer.
Series [4] in a line: Ratio of drug level in mouse brain to plasma. To be noted: read-out: BPR. The gist of the method:
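Mice; ratio based on total (not unbound) compound concentrations in brain versus plasma.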

Sequence of Mitogen-activated protein kinase 9 (Homo sapiens) (P45984 whole entry, looked up): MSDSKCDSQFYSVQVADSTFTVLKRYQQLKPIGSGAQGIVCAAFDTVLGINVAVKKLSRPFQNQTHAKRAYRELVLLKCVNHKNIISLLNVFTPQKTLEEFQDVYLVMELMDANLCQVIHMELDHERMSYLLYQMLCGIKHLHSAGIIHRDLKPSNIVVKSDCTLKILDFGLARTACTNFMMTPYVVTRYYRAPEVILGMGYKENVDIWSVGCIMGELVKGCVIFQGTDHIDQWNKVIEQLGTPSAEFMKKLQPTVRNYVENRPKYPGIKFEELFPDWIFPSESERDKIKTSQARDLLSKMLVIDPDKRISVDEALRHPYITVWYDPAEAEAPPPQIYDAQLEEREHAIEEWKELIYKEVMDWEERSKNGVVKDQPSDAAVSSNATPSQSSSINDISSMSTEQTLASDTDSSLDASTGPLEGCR

In general, inhibition refers to the percentage by which the read-out fell short of the control. Read a low inhibition as a response near the control. For `c1cc(-c2n[nH]c3ccnc(OC4CCOCC4)c23)cc(N2CCOCC2)n1`, the inhibition amounted to 43% in series [1] and 1% in series [2]. Broadly, the logD is the decadic logarithm of the distribution of all forms, ionised or not, between an organic phase and buffer at a given pH. A higher logD goes with a more lipophilic compound. In series [3], `Cc1n[nH]c2ccnc(OC3CCCCC3)c12` yielded a logD of more than 4. Regarding `Cc1n[nH]c2ccnc(NC3CCCCC3)c12`, the Kp in series [4] worked out at 4. Regarding `CC(C)n1cc(-c2n[nH]c3ccnc(OC4CCOCC4)c23)cn1`, the inhibition came out at 29% in series [1] and 14% in series [2].
